The target of test [1] is T1, Muscarinic acetylcholine receptor M4 (Rattus norvegicus, UniProt P08485).
T1 sequence (P08485 whole entry): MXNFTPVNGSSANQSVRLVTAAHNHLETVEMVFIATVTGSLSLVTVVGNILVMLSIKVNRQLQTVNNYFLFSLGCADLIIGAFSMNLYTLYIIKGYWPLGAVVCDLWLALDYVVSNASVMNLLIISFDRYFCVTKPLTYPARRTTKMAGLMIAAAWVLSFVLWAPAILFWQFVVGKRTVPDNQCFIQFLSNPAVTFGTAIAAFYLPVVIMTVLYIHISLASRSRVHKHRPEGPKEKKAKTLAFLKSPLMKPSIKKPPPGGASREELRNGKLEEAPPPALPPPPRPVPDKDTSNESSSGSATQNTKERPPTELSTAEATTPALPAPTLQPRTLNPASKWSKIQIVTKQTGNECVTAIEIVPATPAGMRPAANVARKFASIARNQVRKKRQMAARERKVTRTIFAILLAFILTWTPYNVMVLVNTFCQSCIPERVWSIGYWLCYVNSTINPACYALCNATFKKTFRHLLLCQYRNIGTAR
Nature of the test: […] to Muscarinic acetylcholine receptor M4. An outline of the steps:
(§1)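 Competition against 0.7-0.8 nM [3H]NMS using homogenates of rat heart (M2) or submaxillary gland (M3), 500 µg protein each, or NG 108-15 cells (M4), 600 µg protein. Incubation 2 h at 25 °C in 50 mM sodium phosphate pH 7.4 with 2 mM MgCl2 and 1% BSA. Nonspecific binding defined with 10 µM atropine. Filtration; Ki by Cheng-Prusoff; at least three experiments, each in triplicate.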

Test [2] deals with Muscarinic acetylcholine receptor M3 (Cavia porcellus, UniProt Q8VH26). Description: Antagonist affinity evaluated against Muscarinic acetylcholine receptor M3 in isolated guinea pig longitudinal Ileum. Type of test: functional, tissue-based. To be noted: read-out: pA2 (converted). An outline of the steps: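 Guinea pig left atria (M2, negative inotropism, electrically driven at 1 Hz) and ileum longitudinal muscle (M3, contraction). Agonist: arecaidine propargyl ester. Ileum: isotonic recording, at least 30 min equilibration. APE curves (0.01-0.5 µM) taken at 30-min intervals, the second curve serving as control. After 60 min antagonist incubation the curve was repeated. Dose ratios at agonist EC50, 3-6 antagonist concentrations, 4-6 replicates each; pA2 from Schild plots constrained to slope -1.0.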
Chain of Muscarinic acetylcholine receptor M3 (Cavia porcellus, UniProt Q8VH26) (Q8VH26 whole entry): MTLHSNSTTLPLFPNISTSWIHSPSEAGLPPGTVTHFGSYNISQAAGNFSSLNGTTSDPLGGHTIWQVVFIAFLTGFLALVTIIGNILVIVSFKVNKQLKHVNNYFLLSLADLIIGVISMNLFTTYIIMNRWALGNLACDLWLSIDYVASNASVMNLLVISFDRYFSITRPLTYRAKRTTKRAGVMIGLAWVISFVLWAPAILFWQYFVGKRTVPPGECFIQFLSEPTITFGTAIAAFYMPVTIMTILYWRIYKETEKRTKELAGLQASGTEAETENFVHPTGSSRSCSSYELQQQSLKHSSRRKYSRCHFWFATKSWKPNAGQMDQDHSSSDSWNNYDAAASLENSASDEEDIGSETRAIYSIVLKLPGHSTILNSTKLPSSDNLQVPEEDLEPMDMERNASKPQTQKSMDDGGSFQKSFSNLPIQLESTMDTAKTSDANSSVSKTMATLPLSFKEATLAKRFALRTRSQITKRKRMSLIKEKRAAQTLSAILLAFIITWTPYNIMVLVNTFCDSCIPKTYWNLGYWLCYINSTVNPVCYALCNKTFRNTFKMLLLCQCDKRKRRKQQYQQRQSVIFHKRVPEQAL

The target of test [3] is Muscarinic acetylcholine receptor M3 (Rattus norvegicus, UniProt P08483). Nature of the test: Inhibition of [3H]NMS binding to rat submaxillary gland Muscarinic acetylcholine receptor M3. An outline of the steps:
as §1

Test [4] addresses T2, Muscarinic acetylcholine receptor M1 (Rattus norvegicus, UniProt P08482).
T2 sequence (P08482 whole entry): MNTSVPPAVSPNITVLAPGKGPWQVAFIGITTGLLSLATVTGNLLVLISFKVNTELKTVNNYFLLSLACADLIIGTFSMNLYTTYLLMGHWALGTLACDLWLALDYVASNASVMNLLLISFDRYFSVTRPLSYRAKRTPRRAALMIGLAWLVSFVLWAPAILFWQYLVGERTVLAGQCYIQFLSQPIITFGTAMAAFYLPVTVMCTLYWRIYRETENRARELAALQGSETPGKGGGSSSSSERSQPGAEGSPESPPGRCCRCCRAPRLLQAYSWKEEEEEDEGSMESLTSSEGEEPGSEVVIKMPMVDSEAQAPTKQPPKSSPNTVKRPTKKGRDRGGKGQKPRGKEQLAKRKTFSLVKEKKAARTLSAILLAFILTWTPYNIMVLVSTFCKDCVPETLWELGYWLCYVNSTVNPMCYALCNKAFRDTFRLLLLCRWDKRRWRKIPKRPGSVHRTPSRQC
Description: Binding affinity for rat cortex Muscarinic acetylcholine receptor M1. An outline of the steps: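 Rat cerebral cortex homogenate (200 µg protein) competed against 5 nM [3H]pirenzepine. Incubation 2 h at 25 °C in 50 mM sodium phosphate pH 7.4 with 2 mM MgCl2 and 1% BSA. Nonspecific binding defined with 10 µM atropine. Filtration on PEI-soaked glass-fiber filters. Ki by Cheng-Prusoff; at least three experiments, each in triplicate.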

Test [5] has as its target T3, Muscarinic acetylcholine receptor M2 (Rattus norvegicus, UniProt P10980).
T3 sequence (P10980 whole entry): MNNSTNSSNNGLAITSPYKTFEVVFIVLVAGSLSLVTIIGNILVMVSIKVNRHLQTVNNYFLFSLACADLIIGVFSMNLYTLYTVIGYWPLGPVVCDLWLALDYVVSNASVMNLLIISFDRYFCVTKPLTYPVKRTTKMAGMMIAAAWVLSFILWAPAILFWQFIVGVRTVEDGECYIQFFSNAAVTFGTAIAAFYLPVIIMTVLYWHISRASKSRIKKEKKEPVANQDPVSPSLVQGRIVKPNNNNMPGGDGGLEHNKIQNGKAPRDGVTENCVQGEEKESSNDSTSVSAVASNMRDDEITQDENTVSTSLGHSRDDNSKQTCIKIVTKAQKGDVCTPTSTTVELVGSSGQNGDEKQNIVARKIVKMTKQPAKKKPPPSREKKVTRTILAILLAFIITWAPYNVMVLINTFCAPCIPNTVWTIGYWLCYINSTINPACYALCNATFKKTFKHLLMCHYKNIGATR
Description: Inhibition of [3H]NMS binding to rat heart Muscarinic acetylcholine receptor M2.

The target in test [6] is Muscarinic acetylcholine receptor M2 (Cavia porcellus). Description: Antagonist affinity evaluated against Muscarinic acetylcholine receptor M2 in isolated guinea pig left atrium. To be noted: read-out: pA2 (converted).

Chain of Muscarinic acetylcholine receptor M3 (Rattus norvegicus, UniProt P08483) (P08483 whole entry): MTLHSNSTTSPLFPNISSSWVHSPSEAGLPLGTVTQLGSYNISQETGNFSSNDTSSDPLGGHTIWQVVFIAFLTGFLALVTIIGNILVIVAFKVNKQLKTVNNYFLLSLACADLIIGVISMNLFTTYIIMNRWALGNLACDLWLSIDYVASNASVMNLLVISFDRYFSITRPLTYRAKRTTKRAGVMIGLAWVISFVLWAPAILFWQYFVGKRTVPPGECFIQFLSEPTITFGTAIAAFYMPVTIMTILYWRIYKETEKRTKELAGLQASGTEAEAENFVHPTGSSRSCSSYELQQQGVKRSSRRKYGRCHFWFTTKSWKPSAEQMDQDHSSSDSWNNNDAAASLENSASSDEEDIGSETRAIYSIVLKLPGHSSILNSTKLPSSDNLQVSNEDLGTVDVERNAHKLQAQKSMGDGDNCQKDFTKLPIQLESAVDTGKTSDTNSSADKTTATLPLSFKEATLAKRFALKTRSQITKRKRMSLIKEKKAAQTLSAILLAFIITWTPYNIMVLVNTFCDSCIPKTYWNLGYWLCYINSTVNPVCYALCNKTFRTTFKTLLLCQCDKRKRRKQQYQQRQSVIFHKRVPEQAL

Usually Ki stands for a dissociation constant, usually derived from enzyme kinetics or from competition with a known ligand. A high value points to weaker binding. In the case of `CN(CCCCCCN)CCCCCCCCN(C)CCCCCCNCC(=O)N1c2ccccc2C(=O)Nc2cccnc21`, the Ki in test [1] was 15.8 nM; in test [3], 331 nM; in test [4] it was 4.37 nM. The Kb in test [2] was 275 nM.
As to `CN(CCCCCCCCN(C)CCCCCCN(CC(=O)N1c2ccccc2NC(=O)c2cccnc21)CC(=O)N1c2ccccc2NC(=O)c2cccnc21)CCCCCCNCC(=O)N1c2ccccc2NC(=O)c2cccnc21`, the Ki is 0.912 nM in test [5], 39.8 nM in test [1], 398 nM in test [3] and 12.6 nM in test [4]. Besides, the Kb in test [6] is 2.51 nM; in test [2], 912 nM.
Take `CN(CCCCCCCCN(C)CCCCCCNCC(=O)N1c2ccccc2NC(=O)c2cccnc21)CCCCCCNCC(=O)N1c2ccccc2NC(=O)c2cccnc21`: the Ki in test [5] is 20.9 nM; in test [1] it was 36.3 nM; in test [3], 2570 nM; in test [4], 14.5 nM. Further, the values for the Kb in test [6] and in test [2] were 5.25 nM and 537 nM, respectively.
In the case of `CN(CCCCCCCCN(C)CCCCCCN(CC(=O)N1c2ccccc2NC(=O)c2cccnc21)CC(=O)N1c2ccccc2NC(=O)c2cccnc21)CCCCCCN(CC(=O)N1c2ccccc2NC(=O)c2cccnc21)CC(=O)N1c2ccccc2NC(=O)c2cccnc21`, the Ki in test [1] was 158 nM; in test [3] it was 2510 nM; in test [4], 25.1 nM. The Kb in test [2] was 1620 nM.
As to `CN(CCCCCCCCN(C)CCCCCCN(CC(=O)N1c2ccccc2NC(=O)c2ccccc21)CC(=O)N1c2ccccc2NC(=O)c2ccccc21)CCCCCCNCC(=O)N1c2ccccc2NC(=O)c2ccccc21`, the Ki in test [5] was 0.437 nM; in test [1] it was 41.7 nM; in test [3], 110 nM; in test [4] it was 0.955 nM. The results for the Kb in test [6] and in test [2] were 0.2 nM and 44.7 nM, respectively.
As for `CN(CCCCCCCCN(C)CCCCCCNCC(=O)N1c2ccccc2NC(=O)c2ccccc21)CCCCCCNCC(=O)N1c2ccccc2NC(=O)c2ccccc21`, the Ki is 2.82 nM in test [1], 115 nM in test [3] and 14.8 nM in test [4]. Moreover, the Kb in test [2] is 112 nM.
Consider `CN(CCCCCCCCN(C)C(=O)CCCCCNCCCC(=O)N1c2ccccc2C(=O)Nc2cccnc21)C(=O)CCCCCN`, for which the Kb was 0.457 nM in test [6] and 1.86 nM in test [2].
As for `CN(CCCCCCN)CCCCCCCCN(C)CCCCCCNCCCC(=O)N1c2ccccc2C(=O)Nc2cccnc21`, the values for the Ki in test [1], in test [3] and in test [4] were 1.45 nM, 3.02 nM and 0.501 nM, respectively. The Kb in test [2] was 4.79 nM.
With `CN(CCCCCCN)CCCCCCCCN(C)CCCCCCNCCC(=O)N1c2ccccc2C(=O)Nc2cccnc21`, the values for the Kb in test [6] and in test [2] were 2.69 nM and 17 nM, respectively.
`CN(CCCCCCCCN(C)C(=O)CCCCCNCC(=O)N1c2ccccc2C(=O)Nc2cccnc21)C(=O)CCCCCNCC(=O)N1c2ccccc2C(=O)Nc2cccnc21`: the Kb in test [6] is 0.501 nM; in test [2] it was 72.4 nM.
Turning to `CN(CCCCCCCCN(C)C(=O)CCCCCN(CC(=O)N1c2ccccc2C(=O)Nc2cccnc21)CC(=O)N1c2ccccc2C(=O)Nc2cccnc21)C(=O)CCCCCN`, the Kb in test [6] is 5620 nM; in test [2], 7240 nM.
For the molecule `CN(CCCCCCN)CCCCCCCCN(C)CCCCCCNCCCCC(=O)N1c2ccccc2C(=O)Nc2cccnc21`, the figures for the Kb in test [6] and in test [2] were 0.977 nM and 19.5 nM, respectively.
Take `CN(CCCCCCCCN(C)C(=O)CCCCCNCCCCC(=O)N1c2ccccc2C(=O)Nc2cccnc21)C(=O)CCCCCN`: the Ki in test [1] was 63.1 nM; in test [3] it was 70.8 nM; in test [4] it was 63.1 nM. The Kb in test [2] was 13.8 nM.
Take `CN(CCCCCCCCN(C)C(=O)CCCCCN(CC(=O)N1c2ccccc2C(=O)Nc2cccnc21)CC(=O)N1c2ccccc2C(=O)Nc2cccnc21)C(=O)CCCCCN(CC(=O)N1c2ccccc2C(=O)Nc2cccnc21)CC(=O)N1c2ccccc2C(=O)Nc2cccnc21`: the Kb in test [6] is 17.8 nM; in test [2], 2140 nM.
As to `CN(CCCCCCCCN(C)C(=O)CCCCCNCCC(=O)N1c2ccccc2C(=O)Nc2cccnc21)C(=O)CCCCCN`, the Kb is 9.12 nM in test [6] and 18.2 nM in test [2].
Take `CN(CCCCCCCCN(C)C(=O)CCCCCNCC(=O)N1c2ccccc2C(=O)Nc2cccnc21)C(=O)CCCCCN`: the Ki in test [5] is 44.7 nM; in test [1] it was 20 nM; in test [3], 158 nM; in test [4] it was 316 nM. Also, the Kb in test [6] was 9.77 nM; in test [2] it was 437 nM.
On to `CN(CCCCCCCCN(C)C(=O)CCCCCN(CC(=O)N1c2ccccc2C(=O)Nc2cccnc21)CC(=O)N1c2ccccc2C(=O)Nc2cccnc21)C(=O)CCCCCNCC(=O)N1c2ccccc2C(=O)Nc2cccnc21`, for which the Ki is 158 nM in test [1], 5750 nM in test [3] and 50.1 nM in test [4]. The Kb in test [2] is 550 nM.
On to `COc1ccccc1CNCCCCCCNCCCCCCCCNCCCCCCNCc1ccccc1OC` [METHOCTRAMINE], for which the Ki in test [1] is 32.4 nM; in test [3], 955 nM. For the same molecule, the Kb in test [2] is 363 nM.
Regarding `CN(CCCCCCCCN(C)CCCCCCN(CC(=O)N1c2ccccc2C(=O)Nc2cccnc21)CC(=O)N1c2ccccc2C(=O)Nc2cccnc21)CCCCCCNCC(=O)N1c2ccccc2C(=O)Nc2cccnc21` [TRIPITRAMINE], the Ki in test [1] was 11.5 nM; in test [3], 148 nM; in test [4], 3.55 nM.

The record behind these values is ChEMBL document CHEMBL1131294, “Universal template approach to drug design: polyamines as selective muscarinic receptor antagonists” (J Med Chem, 1998).
